This note sets out measurements from ChEMBL document CHEMBL3407373, “Design, synthesis and evaluation of a novel class of glucosamine mimetic peptides containing 1,3-dioxane” (2015).

Each structure is given as a SMILES string. Where a name gives a salt, the structure may show the parent alone.

The term inhibition in vivo denotes the relative decrease from the control value, in per cent.

The test system of the first assay is Mus musculus. The assay can be described thus: Antiinflammatory activity against ICR mouse ear edema model assessed as inhibition of xylene-induced edema at 1 umol/kg, po administered 30 mins prior to xylene challenge measured after 2 hrs relative to vehicle-treated control. The class given is functional. In outline:
(§1)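 Male ICR mice (18-20 g), 12/12 h light/dark, free food and water, acclimated 1 day; groups of twelve. Test agents were given by oral gavage as suspensions in 0.5% CMC, with CMC alone as vehicle control, 30 min before xylene was applied to both surfaces of the right ear; the left ear served as control. At 2 h, mice were decapitated and 8.0 mm ear biopsies were punched and weighed; edema = right minus left weight.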
For `CC[C@H](C)[C@H](NCCC1OCC(C)(C)CO1)C(=O)N[C@H]1C(O)O[C@H](CO)[C@@H](O)[C@@H]1O` (some centres not stated), the inhibition in vivo at 1 µmol/kg came out at 70.8%.

The test system of a further assay is Mus musculus. As to the kind of experiment: Antiinflammatory activity against ICR mouse ear edema model assessed as inhibition of xylene-induced edema at 10 umol/kg, po administered 30 mins prior to xylene challenge measured after 2 hrs relative to vehicle-treated control. The class given is functional. In outline:
as §1
On to `CC[C@H](C)[C@H](NCCC1OCC(C)(C)CO1)C(=O)N[C@H]1[C@@H](OCc2ccccc2)O[C@H](COCc2ccccc2)[C@@H](OCc2ccccc2)[C@@H]1OCc1ccccc1`, for which the inhibition in vivo at 10 µmol/kg worked out at 81.6%.
As for `CC1(C)COC(CCN[C@@H](Cc2ccccc2)C(=O)N[C@H]2[C@@H](OCc3ccccc3)O[C@H](COCc3ccccc3)[C@@H](OCc3ccccc3)[C@@H]2OCc2ccccc2)OC1`, the inhibition in vivo at 10 µmol/kg was determined as 87.1%.
With `CC(C)[C@H](NCCC1OCC(C)(C)CO1)C(=O)N[C@H]1[C@@H](OCc2ccccc2)O[C@H](COCc2ccccc2)[C@@H](OCc2ccccc2)[C@@H]1OCc1ccccc1`, the inhibition in vivo at 10 µmol/kg was found to be 86.2%.
In the case of `C[C@H](NCCC1OCC(C)(C)CO1)C(=O)N[C@H]1[C@@H](OCc2ccccc2)O[C@H](COCc2ccccc2)[C@@H](OCc2ccccc2)[C@@H]1OCc1ccccc1`, the inhibition in vivo at 10 µmol/kg is 90.3%.
On to `CC1(C)COC(CCN[C@@H](Cc2c[nH]c3ccccc23)C(=O)N[C@H]2[C@@H](OCc3ccccc3)O[C@H](COCc3ccccc3)[C@@H](OCc3ccccc3)[C@@H]2OCc2ccccc2)OC1`, for which the inhibition in vivo at 10 µmol/kg came to 80.1%.
For the compound `CC(C)C[C@H](NCCC1OCC(C)(C)CO1)C(=O)N[C@H]1[C@@H](OCc2ccccc2)O[C@H](COCc2ccccc2)[C@@H](OCc2ccccc2)[C@@H]1OCc1ccccc1`, the inhibition in vivo at 10 µmol/kg amounted to 76.7%.
As for `CC[C@H](C)[C@H](NCCC1OCC(C)(C)CO1)C(=O)N[C@H]1[C@@H](OC(C)=O)O[C@H](COC(C)=O)[C@@H](OC(C)=O)[C@@H]1OC(C)=O`, the inhibition in vivo at 10 µmol/kg stood at 79.8%.
On the same count and under the same terms, in the case of `CC(=O)OC[C@H]1O[C@H](OC(C)=O)[C@H](NC(=O)[C@H](Cc2ccccc2)NCCC2OCC(C)(C)CO2)[C@@H](OC(C)=O)[C@@H]1OC(C)=O` it was 86.8%.
Same read-out and setting: the same measure for `CC(=O)OC[C@H]1O[C@H](OC(C)=O)[C@H](NC(=O)[C@@H](NCCC2OCC(C)(C)CO2)C(C)C)[C@@H](OC(C)=O)[C@@H]1OC(C)=O`: 70.6%; for `CC(=O)OC[C@H]1O[C@H](OC(C)=O)[C@H](NC(=O)[C@H](C)NCCC2OCC(C)(C)CO2)[C@@H](OC(C)=O)[C@@H]1OC(C)=O`: 84.2%.
Consider `CC(=O)OC[C@H]1O[C@H](OC(C)=O)[C@H](NC(=O)[C@H](Cc2c[nH]c3ccccc23)NCCC2OCC(C)(C)CO2)[C@@H](OC(C)=O)[C@@H]1OC(C)=O`, for which the inhibition in vivo at 10 µmol/kg was determined as 80.7%.
As to `CC(=O)OC[C@H]1O[C@H](OC(C)=O)[C@H](NC(=O)[C@H](CC(C)C)NCCC2OCC(C)(C)CO2)[C@@H](OC(C)=O)[C@@H]1OC(C)=O`, the inhibition in vivo at 10 µmol/kg was determined as 86.6%.
With `CC[C@H](C)[C@H](NCCC1OCC(C)(C)CO1)C(=O)N[C@H]1C(O)O[C@H](CO)[C@@H](O)[C@@H]1O` (some centres not stated), the inhibition in vivo at 10 µmol/kg is 88.7%.
Take `CC1(C)COC(CCN[C@@H](Cc2ccccc2)C(=O)N[C@H]2C(O)O[C@H](CO)[C@@H](O)[C@@H]2O)OC1` (some centres not stated): the inhibition in vivo at 10 µmol/kg turned out to be 81.9%.
On the same count and under the same terms, in the case of `CC(C)[C@H](NCCC1OCC(C)(C)CO1)C(=O)N[C@H]1C(O)O[C@H](CO)[C@@H](O)[C@@H]1O` (some centres not stated) it was 85.1%; in that of `C[C@H](NCCC1OCC(C)(C)CO1)C(=O)N[C@H]1C(O)O[C@H](CO)[C@@H](O)[C@@H]1O` (some centres not stated), 86.8%.
The same measure, in the same setting: in the case of `CC1(C)COC(CCN[C@@H](Cc2c[nH]c3ccccc23)C(=O)N[C@H]2C(O)O[C@H](CO)[C@@H](O)[C@@H]2O)OC1` (some centres not stated) it was 80.3%.
The same measure, in the same setting: in the case of `CC(C)C[C@H](NCCC1OCC(C)(C)CO1)C(=O)N[C@H]1C(O)O[C@H](CO)[C@@H](O)[C@@H]1O` (some centres not stated) it was 81.8%.
For the compound `N[C@H]1C(O)O[C@H](CO)[C@@H](O)[C@@H]1O` (some centres not stated) [GLUCOSAMINE HYDROCHLORIDE], the inhibition in vivo at 10 µmol/kg worked out at 64.3%.

A further assay concerns Mus musculus. As to the kind of experiment: Antiinflammatory activity against ICR mouse ear edema model assessed as inhibition of xylene-induced edema at 100 mg/kg, po administered 30 mins prior to xylene challenge measured after 2 hrs relative to vehicle-treated control. The class given is functional. In outline:
as §1
As to `CC(=O)Oc1ccccc1C(=O)O` [ASPIRIN], the inhibition in vivo at 100 mg/kg was found to be 89.5%.

A further assay relates to Mus musculus. As to the kind of experiment: Antiinflammatory activity against ICR mouse ear edema model assessed as inhibition of xylene-induced edema at 0.1 umol/kg, po administered 30 mins prior to xylene challenge measured after 2 hrs relative to vehicle-treated control. The assay is classed as functional. The essentials: as §1
Turning to `CC[C@H](C)[C@H](NCCC1OCC(C)(C)CO1)C(=O)N[C@H]1C(O)O[C@H](CO)[C@@H](O)[C@@H]1O` (some centres not stated), the inhibition in vivo at 0.1 µmol/kg stood at 44.3%.
